Reference: ChEMBL document CHEMBL1811846, “Synthesis and biological activity of naphthyl-substituted (B-ring) benzophenone derivatives as novel non-nucleoside HIV-1 reverse transcriptase inhibitors” (Bioorg Med Chem, 2011)

Legend:
[1] = Cytotoxicity against human C8166 cells by MTT colorimetric assay; assay type: cell-based
Method in brief: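 Uninfected C8166 cells exposed to compounds; viability read by MTT colorimetric assay at absorbance 570/630 nm. CC₅₀ is the concentration reducing viability by 50%.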

[2] = test system: Human immunodeficiency virus 1; test: Antiviral activity against HIV1 A17 expressing reverse transcriptase K103N/Y181C double mutant infected in human C8166 cells assessed as protection against virus-induced cytopathogenicity after 3 days by measuring syncytia under inverted microscope; assay type: functional, organism-based; conditions: Human immunodeficiency virus 1, A17, C8166, 72 h
Method in brief: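 C8166 cells (4 × 10⁵/mL) infected with HIV-1 A17 at MOI 0.06 in the presence of various compound concentrations. AZT and GW678248 served as drug controls. After 3 days of culture, syncytia (multinucleated giant cells) were scored under an inverted microscope. EC₅₀ was calculated as the concentration blocking syncytium formation by 50%.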

[3] = Selectivity index, ratio of CC50 for human C8166 cells to EC50 for HIV1 3B infected in human C8166 cells; assay type: toxicity, cell-based; conditions: HIV-1 3B infected C8166 cells, read-out: Ratio CC50/EC50
Method in brief: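 Calculated as CC₅₀ (MTT viability of uninfected C8166 cells) divided by EC₅₀ against HIV-1 IIIB (syncytium scoring in C8166 cells, M.O.I. 0.06, 3 days).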

[4] = test system: Human immunodeficiency virus 1; test: Antiviral activity against wild-type HIV1 3B infected in human C8166 cells assessed as protection against virus-induced cytopathogenicity after 3 days by measuring syncytia under inverted microscope; assay type: functional, organism-based; conditions: Human immunodeficiency virus 1, 3B, C8166, 72 h
Method in brief: (§1)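 C8166 cells at 4 × 10⁵/mL infected at M.O.I. 0.06 in the presence of serial compound concentrations, with AZT and GW678248 as drug controls. After 3 days of culture, syncytia (multinucleated giant cells) counted under an inverted microscope. EC₅₀ is the concentration blocking syncytium formation by 50%.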

[5] = test system: Human immunodeficiency virus 2; test: Antiviral activity against HIV-2 ROD infected in human C8166 cells assessed as protection against viral cytopathogenicity after 3 days by measuring syncytia under inverted microscope; assay type: functional, organism-based; conditions: Human immunodeficiency virus 2, ISOLATE ROD, C8166, 72 h; method in brief: as §1

Structure (SMILES)	CC50 [1] [µM]	EC50 [2] [µM]	selectivity ratio [3]	EC50 [4] [µM]	EC50 [5] [µM]
Cc1cc(S(N)(=O)=O)ccc1NC(=O)COc1ccc2ccccc2c1C(=O)c1ccccc1	33.8	9.6	642	0.0527	–
Cc1ccc(C(=O)c2c(OCC(=O)Nc3ccc(S(N)(=O)=O)cc3C)ccc3ccccc23)c(C)c1	25.5	7.9	183	0.139	–
Cc1cc(C)cc(C(=O)c2c(OCC(=O)Nc3ccc(S(N)(=O)=O)cc3C)ccc3cc(Br)ccc23)c1	31	7.8	7	4.42	29.8
Cc1cc(C)cc(C(=O)c2c(OCC(=O)Nc3ccc(S(N)(=O)=O)cc3C)ccc3cc(C#N)ccc23)c1	128	16.3	72	1.78	–
Cc1cccc(C(=O)c2c(OCC(=O)Nc3ccc(S(N)(=O)=O)cc3C)ccc3cc(Br)ccc23)c1	6.8	3.4	2.9	2.3	–
Cc1cc(C)cc(C(=O)c2c(OCC(=O)Nc3ccc(S(N)(=O)=O)cc3C)ccc3ccccc23)c1	39.1	8.4	5040	0.0078	45.4
Cc1cc(S(N)(=O)=O)ccc1NC(=O)COc1ccc(Cl)cc1C(=O)c1cc(Cl)cc(C#N)c1	> 387	0.0014	> 563000	–	2.1
Cc1cc(S(N)(=O)=O)ccc1NC(=O)COc1ccc2ccccc2c1C(=O)c1cccc(Cl)c1	37.4	9.5	1110	0.0338	34.5
Cc1cccc(C(=O)c2c(OCC(=O)Nc3ccc(S(N)(=O)=O)cc3C)ccc3ccccc23)c1	40.4	2.4	2990	0.0135	28.3
Cc1ccc(C(=O)c2c(OCC(=O)Nc3ccc(S(N)(=O)=O)cc3C)ccc3cc(C#N)ccc23)cc1C	> 379	97.3	> 4.4	86.3	–
Cc1cc(S(N)(=O)=O)ccc1NC(=O)COc1ccc2ccccc2c1C(=O)c1cc(Cl)cc(C#N)c1	49.4	2.1	10300	0.0048	23.6
Cc1cn([C@H]2C[C@H](N=[N+]=[N-])[C@@H](CO)O2)c(=O)[nH]c1=O [ZIDOVUDINE]	5400	0.023	422000	–	0.039
Cc1cc(S(N)(=O)=O)ccc1NC(=O)COc1ccc2ccccc2c1C(=O)c1cc(Cl)cc(Br)c1	36.6	7.5	1350	0.0271	–
Cc1ccc(C)c(C(=O)c2c(OCC(=O)Nc3ccc(S(N)(=O)=O)cc3C)ccc3cc(Br)ccc23)c1	14	20.7	5.3	2.64	–
Cc1cc(S(N)(=O)=O)ccc1NC(=O)COc1ccc2cc(Br)ccc2c1C(=O)c1ccccc1	29.2	25.8	6.3	4.61	27.7
Cc1cc(S(N)(=O)=O)ccc1NC(=O)COc1ccc2cc(Br)ccc2c1C(=O)c1cccc(Cl)c1	6.8	3.9	4.1	1.67	–
Cc1cc(S(N)(=O)=O)ccc1NC(=O)COc1ccc2cc(Br)ccc2c1C(=O)c1cc(Cl)cc(Br)c1	28.5	10.2	3.8	7.57	11.1
Cc1ccc(C(=O)c2c(OCC(=O)Nc3ccc(S(N)(=O)=O)cc3C)ccc3cc(Br)ccc23)c(C)c1	61.4	33.1	2.6	23.6	–
Cc1cccc(C(=O)c2c(OCC(=O)Nc3ccc(S(N)(=O)=O)cc3C)ccc3cc(C#N)ccc23)c1	15.2	10.4	19.2	0.791	–
Cc1cc(S(N)(=O)=O)ccc1NC(=O)COc1ccc2cc(C#N)ccc2c1C(=O)c1cccc(Cl)c1	> 374	20.6	> 183	2.05	–
Cc1ccc(C)c(C(=O)c2c(OCC(=O)Nc3ccc(S(N)(=O)=O)cc3C)ccc3ccccc23)c1	47.5	7.6	4090	0.0116	30.3
Cc1cc(S(N)(=O)=O)ccc1NC(=O)COc1ccc2cc(Br)ccc2c1C(=O)c1cccc(F)c1	24.5	9.7	2.7	9.17	6
Cc1ccc(C(=O)c2c(OCC(=O)Nc3ccc(S(N)(=O)=O)cc3C)ccc3ccccc23)cc1C	33	12.3	54.2	0.609	–
Cc1ccc(C(=O)c2c(OCC(=O)Nc3ccc(S(N)(=O)=O)cc3C)ccc3cc(Br)ccc23)cc1C	85.2	28.2	2.7	31.9	–
